The source made the active and inactive calls. The calls are words filed in the database; no cut-off is given here.
Experiments:
Mus musculus [1] = assay: Teratogenic effect in VPA-induced SWV mouse assessed as number of fetuses with neural tube deffects at 671 mg/kg, ip administered on morning of day 8 of gestation; assay type: toxicity, organism-based; set-up: dose 671 mg/kg, route intraperitoneal; conditions: in vivo
Method in brief: (§1)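 Inbred SWV mouse strain highly susceptible to VPA-induced neural tube defects. Each dam received a single ip injection on gestation day 8.5, dosed within 1.8-4.2 mmol/kg, against a control of 25% aqueous Cremophor EL. Groups were compared with the control, and with the matched VPA sodium-salt dose, by Fisher's exact test (p < 0.05).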

Mus musculus [2] = assay: Teratogenic effect in SWV mouse assessed as live fetuses at 671 mg/kg, ip administered on morning of day 8 of gestation; assay type: toxicity, organism-based; set-up: dose 671 mg/kg, route intraperitoneal; conditions: in vivo; method in brief: as §1
Mus musculus [3] = assay: Anticonvulsant activity in CF1 albino mouse assessed as protection against scMet-induced seizures at 300 mg/kg, ip after 4 hrs; assay type: functional, organism-based; set-up: dose 300 mg/kg
Method in brief: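 Adult male CF no. 1 albino mice (18-25 g) dosed intraperitoneally with compound suspended in 0.5% methylcellulose (0.01 mL/g). Convulsant challenge given subcutaneously as a 0.85% pentylenetetrazol solution in 0.9% saline. Read-out is animals protected over animals tested, with neurotoxicity scored in parallel.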

Mus musculus [4] = assay: Teratogenic effect in SWV mouse assessed as number of litters at 336 mg/kg, ip administered on morning of day 8 of gestation; assay type: toxicity, organism-based; set-up: dose 336 mg/kg, route intraperitoneal; conditions: in vivo; method in brief: as §1
Mus musculus [5] = assay: Teratogenic effect in SWV mouse assessed as number of implants at 671 mg/kg, ip administered on morning of day 8 of gestation; assay type: toxicity, organism-based; set-up: dose 671 mg/kg, route intraperitoneal; conditions: in vivo; method in brief: as §1
[6] = Neurotoxicity in ip dosed CF1 albino mouse assessed as minimal motor impairment; assay type: toxicity, organism-based; conditions: CF1, mouse, in vivo
Method in brief: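 Mice: male CF no. 1 albino (18-25 g), ip dosing in 0.5% methylcellulose. Minimal motor impairment was scored, with doses varied to give four points between no impairment and all animals impaired.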

Mus musculus [7] = assay: Teratogenic effect in SWV mouse assessed as number of litters at 502 mg/kg, ip administered on morning of day 8 of gestation; assay type: toxicity, organism-based; set-up: dose 502 mg/kg, route intraperitoneal; conditions: in vivo; method in brief: as §1
Mus musculus [8] = assay: Teratogenic effect in VPA-induced SWV mouse assessed as number of fetuses with neural tube deffects at 336 mg/kg, ip administered on morning of day 8 of gestation; assay type: toxicity, organism-based; set-up: dose 336 mg/kg, route intraperitoneal; conditions: in vivo; method in brief: as §1
Mus musculus [9] = assay: Anticonvulsant activity in CF1 albino mouse assessed as protection against maximal electroshock-induced seizures at 100 mg/kg, ip after 4 hrs; assay type: functional, organism-based; set-up: dose 100 mg/kg
Method in brief: (§2)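 Adult male CF no. 1 albino mice (18-25 g). Test compound suspended in 0.5% methylcellulose and given intraperitoneally at 0.01 mL/g body weight. Maximal electroshock challenge at the stated time. Read-out is the number of animals protected over the number tested; neurotoxicity is scored in parallel.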

Mus musculus [10] = assay: Teratogenic effect in VPA-induced SWV mouse assessed as number of fetuses with neural tube deffects at 502 mg/kg, ip administered on morning of day 8 of gestation; assay type: toxicity, organism-based; set-up: dose 502 mg/kg, route intraperitoneal; conditions: in vivo; method in brief: as §1
Mus musculus [11] = assay: Teratogenic effect in SWV mouse assessed as number of dead fetuses at 502 mg/kg, ip administered on morning of day 8 of gestation; assay type: toxicity, organism-based; set-up: dose 502 mg/kg, route intraperitoneal; conditions: in vivo; method in brief: as §1
Mus musculus [12] = assay: Anticonvulsant activity in CF1 albino mouse assessed as protection against maximal electroshock-induced seizures at 60 mg/kg, ip; assay type: functional, organism-based; set-up: dose 60 mg/kg; method in brief: as §2
Mus musculus [13] = assay: Neurotoxicity in CF1 albino mouse at 30 mg/kg, ip after 0.5 hrs; assay type: toxicity, organism-based; set-up: dose 30 mg/kg, route intraperitoneal; conditions: in vivo
Method in brief: (§3)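 Male CF no. 1 albino mice (18-25 g) received a single ip dose as a suspension in 0.5% methylcellulose. The read-out was the number of animals showing neurotoxicity (minimal motor impairment) over the number tested.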

Mus musculus [14] = assay: Teratogenic effect in SWV mouse assessed as resorptions at 502 mg/kg, ip administered on morning of day 8 of gestation; assay type: toxicity, organism-based; set-up: dose 502 mg/kg, route intraperitoneal; conditions: in vivo; method in brief: as §1
Mus musculus [15] = assay: Neurotoxicity in CF1 albino mouse assessed as minimal motor impairment at 60 mg/kg, ip; assay type: toxicity, organism-based; set-up: dose 60 mg/kg, route intraperitoneal; conditions: in vivo; method in brief: as §3
Rattus norvegicus [16] = assay: Anticonvulsant activity in ip dosed albino Sprague-Dawley rat assessed as protection against pilocarpine-induced status epilepticus; assay type: functional
Method in brief: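 Rat pilocarpine-induced status model: drug was given either at the first stage III seizure (time 0) or 30 min after status induction, […]. Seizure severity was scored on the Racine scale as protection or no protection. Time 0 used 12, 25, 50 and 100 mg/kg with 8 rats per dose. The 30 min arm used 50, 75 and 100 mg/kg with 7, 6 and 7 rats. ED50 was calculated.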

Rattus norvegicus [17] = assay: Anticonvulsant activity in albino Sprague-Dawley rat assessed as protection against scMet-induced seizures at 50 mg/kg, po after 30 mins; assay type: functional
Method in brief: (§4)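 Male Sprague-Dawley albino rats (100-150 g) were given the compound orally as a suspension in 0.5% methylcellulose. Seizures were induced by subcutaneous pentylenetetrazol, dissolved in 0.9% saline as a 2.82% solution. The read-out was animals protected over animals tested.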

Rattus norvegicus [18] = assay: Anticonvulsant activity in albino Sprague-Dawley rat assessed as protection against scMet-induced seizures at 50 mg/kg, po after 4 hrs; assay type: functional; method in brief: as §4
Rattus norvegicus [19] = assay: Anticonvulsant activity in albino Sprague-Dawley rat assessed as protection against maximal electroshock-induced seizures at 50 mg/kg, po after 1 hr; assay type: functional
Method in brief: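 Adult male Sprague-Dawley albino rats (100-150 g) dosed orally with compound suspended in 0.5% methylcellulose (0.04 mL per 10 g). Maximal electroshock challenge at the stated time. Protection is scored in 25% steps as the fraction of animals protected, with neurotoxicity recorded in parallel.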

Rattus norvegicus [20] = assay: Neurotoxicity in albino Sprague-Dawley rat at 50 mg/kg, po; assay type: toxicity, organism-based; set-up: dose 50 mg/kg, route oral; conditions: in vivo
Method in brief: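 Neurotoxicity was scored in male Sprague-Dawley albino rats (100-150 g) dosed orally with a suspension in 0.5% methylcellulose. The read-out was the fraction of animals showing neurotoxicity (minimal motor impairment).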

Rattus norvegicus [21] = assay: Anticonvulsant activity in albino Sprague-Dawley rat assessed as protection against scMet-induced seizures at 50 mg/kg, po after 15 mins; assay type: functional; method in brief: as §4

## CC1(C)C(C)(C)C1(F)C(N)=O
Mus musculus [1]
  Activity: 0
Mus musculus [2]
  Activity: 21.8%
Mus musculus [3]
  Activity: Non-toxic
Mus musculus [4]
  Activity: 8
Mus musculus [5]
  Activity: 55
[6]
  TD50: 120 mg/kg
Mus musculus [7]
  Activity: 10
Mus musculus [8]
  Activity: 0
Mus musculus [9]
  Activity: Non-toxic
Mus musculus [10]
  Activity: 0
Mus musculus [11]
  Activity: 0
Mus musculus [12]
  Activity: inactive
Mus musculus [13]
  Activity: Non-toxic
Mus musculus [14]
  Activity: 26.8%
Mus musculus [15]
  Activity: Non-toxic
Rattus norvegicus [16]
  ED50: 23 mg/kg
Rattus norvegicus [17]
  Activity: 75%
Rattus norvegicus [18]
  Activity: 50%
Rattus norvegicus [19]
  Activity: inactive
Rattus norvegicus [20]
  Activity: Not Active
Rattus norvegicus [21]
  Activity: 100%

Source: ChEMBL document CHEMBL1153988 (J Med Chem, 2009)
